pEC50: −log10 of the molar value.
How the values were obtained:
Hepatitis C virus [1] = assay: Antiviral activity against Hepatitis C virus subtype 1b Con1 subgenomic replicon expressing NS5A infected in human HuH7 cells assessed as reduction in viral replication incubated for 3 days by luciferase reporter gene assay; type: functional, organism-based, Hepacivirus hominis; conditions: subtype 1b Con1, Huh-7, 72 h
Procedure, shortened: (§1)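 HCV replicon cell assay; inhibition of replication read as decrease in luciferase signal. Percent inhibition computed at each compound concentration; EC50 (pM) from nonlinear regression fit to a 4-parameter logistic equation. Values are means of triplicate wells, with each experiment run at least twice.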

Hepatitis C virus [2] = assay: Antiviral activity against Hepatitis C virus subtype 3a subgenomic replicon expressing NS5A infected in human HuH7 cells assessed as reduction in viral replication incubated for 3 days by luciferase reporter gene assay; type: functional, organism-based, Hepacivirus hominis; conditions: Huh-7, 72 h; procedure, shortened: as §1
Hepatitis C virus [3] = assay: Antiviral activity against Hepatitis C virus subtype 6a subgenomic replicon expressing NS5A infected in human HuH7 cells assessed as reduction in viral replication incubated for 3 days by luciferase reporter gene assay; type: functional, organism-based, Hepacivirus hominis; conditions: Huh-7, 72 h; procedure, shortened: as §1
Hepatitis C virus [4] = assay: Antiviral activity against Hepatitis C virus subtype 1a H77 subgenomic replicon expressing NS5A infected in human HuH7 cells assessed as reduction in viral replication incubated for 3 days by luciferase reporter gene assay; type: functional, organism-based, Hepacivirus hominis; conditions: subtype 1a H77, Huh-7, 72 h; procedure, shortened: as §1
Hepatitis C virus [5] = assay: Potency index, ratio of EC50 of to EC50 of compound for antiviral activity against Hepatitis C virus subtype 6a subgenomic replicon expressing NS5A infected in human HuH7 cells assessed as reduction in viral replication incubated for 3 days by luciferase reporter gene assay; type: functional, Hepacivirus hominis
[6] = Drug distribution in mouse liver at 10 mg/kg, po incubated for 0.5 hrs by UPLC-MS/MS analysis; type: ADME, organism-based; conditions: read-out: Drug uptake
Procedure, shortened: (§2)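 Oral dosing in mice and rats; compound measured in plasma and liver by UPLC-MS/MS at each time point, n = 3 (mean ± SD). LPR is mean liver concentration divided by mean plasma concentration.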

[7] = Drug distribution in mouse plasma at 10 mg/kg, po incubated for 0.5 hrs by UPLC-MS/MS analysis; type: ADME, organism-based; procedure, shortened: as §2
[8] = Drug distribution in rat plasma at 10 mg/kg, po incubated for 8 hrs by UPLC-MS/MS analysis; type: ADME, organism-based; procedure, shortened: as §2
[9] = Ratio of drug distribution in rat liver to drug distribution in rat plasma measured after 3 hrs by UPLC-MS/MS analysis; type: ADME, cell-free; procedure, shortened: as §2
[10] = Drug distribution in rat liver at 10 mg/kg, po incubated for 8 hrs by UPLC-MS/MS analysis; type: ADME, organism-based; conditions: read-out: Drug uptake; procedure, shortened: as §2
[11] = Drug distribution in rat plasma at 10 mg/kg, po incubated for 0.5 hrs by UPLC-MS/MS analysis; type: ADME, organism-based; procedure, shortened: as §2
[12] = Ratio of drug distribution in mouse liver to drug distribution in mouse plasma measured after 0.5 hrs by UPLC-MS/MS analysis; type: ADME, cell-free; procedure, shortened: as §2
[13] = Drug distribution in rat liver at 10 mg/kg, po incubated for 3 hrs by UPLC-MS/MS analysis; type: ADME, organism-based; conditions: read-out: Drug uptake; procedure, shortened: as §2
[14] = Ratio of drug distribution in mouse liver to drug distribution in mouse plasma measured after 24 hrs by UPLC-MS/MS analysis; type: ADME, cell-free; procedure, shortened: as §2
[15] = Drug distribution in mouse liver at 10 mg/kg, po incubated for 3 hrs by UPLC-MS/MS analysis; type: ADME, organism-based; conditions: read-out: Drug uptake; procedure, shortened: as §2
[16] = Ratio of drug distribution in mouse liver to drug distribution in mouse plasma measured after 3 hrs by UPLC-MS/MS analysis; type: ADME, cell-free; procedure, shortened: as §2
[17] = Drug distribution in rat plasma at 10 mg/kg, po incubated for 3 hrs by UPLC-MS/MS analysis; type: ADME, organism-based; procedure, shortened: as §2
[18] = Drug distribution in mouse liver at 10 mg/kg, po incubated for 24 hrs by UPLC-MS/MS analysis; type: ADME, organism-based; conditions: read-out: Drug uptake; procedure, shortened: as §2
[19] = Drug distribution in rat liver at 10 mg/kg, po incubated for 0.5 hrs by UPLC-MS/MS analysis; type: ADME, organism-based; conditions: read-out: Drug uptake; procedure, shortened: as §2
[20] = Drug distribution in mouse plasma at 10 mg/kg, po incubated for 3 hrs by UPLC-MS/MS analysis; type: ADME, organism-based; procedure, shortened: as §2
[21] = Drug distribution in mouse plasma at 10 mg/kg, po incubated for 24 hrs by UPLC-MS/MS analysis; type: ADME, organism-based; procedure, shortened: as §2
[22] = Ratio of drug distribution in rat liver to drug distribution in rat plasma measured after 0.5 hrs by UPLC-MS/MS analysis; type: ADME, cell-free; procedure, shortened: as §2
[23] = Ratio of drug distribution in rat liver to drug distribution in rat plasma measured after 8 hrs by UPLC-MS/MS analysis; type: ADME, cell-free; procedure, shortened: as §2
[24] = Metabolic stability in human liver microsomes assessed as compound remaining at 1 uM incubated for 60 mins by UPLC-MS/MS analysis; type: ADME, Microsome; conditions: read-out: Stability
Procedure, shortened: (§3)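 Pooled mouse, rat or human liver microsomes (0.5 mg/mL) with 1 μM compound, 1 mM NADPH, 5 mM MgCl₂ and 100 mM potassium phosphate pH 7.4. Pre-incubated 5 min at 37 °C, started with NADPH, then run 60 min at 37 °C. Quenched with ice-cold acetonitrile containing internal standard; parent remaining measured by UPLC-MS/MS.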

[25] = Metabolic stability in mouse liver microsomes assessed as compound remaining at 1 uM incubated for 60 mins by UPLC-MS/MS analysis; type: ADME, Microsome; conditions: read-out: Stability; procedure, shortened: as §3
[26] = Metabolic stability in rat liver microsomes assessed as compound remaining at 1 uM incubated for 60 mins by UPLC-MS/MS analysis; type: ADME, Microsome; conditions: read-out: Stability; procedure, shortened: as §3

Row | SMILES | pEC50 (Hepatitis C virus [1]) | pEC50 (Hepatitis C virus [2]) | pEC50 (Hepatitis C virus [3]) | pEC50 (Hepatitis C virus [4]) | further results
1 | CC[Si](CC)(CC)c1ccc(N2[C@H](c3ccc(NC(=O)[C@@H]4CCCN4C(=O)[C@@H](NC(=O)OC)C(C)C)cc3)CC[C@H]2c2ccc(NC(=O)[C@@H]3CCCN3C(=O)[C@@H](NC(=O)OC)C(C)C)cc2)cc1 | 11.55 | 11.24 | 9.09 | 10.96 | 
2 | COC(=O)N[C@H](C(=O)N1CCC[C@H]1C(=O)Nc1ccc([C@@H]2CC[C@@H](c3ccc(NC(=O)[C@@H]4CCCN4C(=O)[C@@H](NC(=O)OC)C(C)C)cc3)N2c2cc(F)c(N3CC[Si](C)(C)CC3)c(F)c2)cc1)C(C)C | 12.40 | 10.96 | 10.06 | 12.05 | 
3 | COC(=O)N[C@H](C(=O)N1CCC[C@H]1C(=O)Nc1ccc([C@@H]2CC[C@@H](c3ccc(NC(=O)[C@@H]4CCCN4C(=O)[C@@H](NC(=O)OC)[C@@H](C)OC)cc3)N2c2ccc(N3CC[Si](C)(C)CC3)c(F)c2)cc1)[C@@H](C)OC | 11.54 | 11.22 | 9.62 | 10.92 | 
4 | COC(=O)N[C@H](C(=O)N1CCC[C@H]1C(=O)Nc1ccc([C@@H]2CC[C@@H](c3ccc(NC(=O)[C@@H]4CCCN4C(=O)[C@@H](NC(=O)OC)C(C)C)cc3)N2c2ccc(N3CC[Si](C)(C)CC3)c(F)c2)cc1)C(C)C | 12.40 | 11.06 | 9.74 | 12.10 | 
5 | COC(=O)N[C@H](C(=O)N1CCC[C@H]1C(=O)Nc1ccc([C@@H]2CC[C@@H](c3ccc(NC(=O)[C@@H]4CCCN4C(=O)[C@@H](NC(=O)OC)[C@@H](C)OC)cc3)N2c2ccc([Si](C)(C)C(C)(C)C)cc2)cc1)[C@@H](C)OC | 11.85 | 11.52 | 10.10 | 11.10 | Ratio EC50 (Hepatitis C virus [5]): 10
6 | COC(=O)N[C@H](C(=O)N1CCC[C@H]1C(=O)Nc1ccc([C@H]2CC[C@H](c3ccc(NC(=O)[C@@H]4CCCN4C(=O)[C@@H](NC(=O)OC)[C@@H](C)OC)cc3)N2c2ccc(N3CC[Si](C)(C)CC3)c(F)c2)cc1)[C@@H](C)OC | 10.80 | 10.85 | 9.34 | 10.19 | 
7 | COC(=O)N[C@H](C(=O)N1CCC[C@H]1C(=O)Nc1ccc([C@H]2CC[C@H](c3ccc(NC(=O)[C@@H]4CCCN4C(=O)[C@@H](NC(=O)OC)[C@@H](C)OC)cc3)N2c2cc(F)c(N3CC[Si](C)(C)CC3)c(F)c2)cc1)[C@@H](C)OC | 11.77 | 11.32 | 9.94 | 10.92 | 
8 | COC(=O)N[C@H](C(=O)N1CCC[C@H]1C(=O)Nc1ccc([C@H]2CC[C@H](c3ccc(NC(=O)[C@@H]4CCCN4C(=O)[C@@H](NC(=O)OC)C(C)C)cc3)N2c2cc(F)c(N3CC[Si](C)(C)CC3)c(F)c2)cc1)C(C)C | 12.40 | 10.43 | 9.33 | 12.05 | 
9 | CC[Si](CC)(CC)c1ccc(N2[C@H](c3ccc(NC(=O)[C@@H]4CCCN4C(=O)[C@@H](NC(=O)OC)[C@@H](C)OC)cc3)CC[C@H]2c2ccc(NC(=O)[C@@H]3CCCN3C(=O)[C@@H](NC(=O)OC)[C@@H](C)OC)cc2)cc1 | 12.00 | 11.70 | 9.92 | 11.64 | Ratio EC50 (Hepatitis C virus [5]): 7
10 | COC(=O)N[C@H](C(=O)N1CCC[C@H]1c1nc2cc([C@@H]3CC[C@@H](c4cc5nc([C@@H]6CCCN6C(=O)[C@@H](NC(=O)OC)[C@@H](C)OC)[nH]c5cc4F)N3c3cc(F)c(N4CCC(c5ccc(F)cc5)CC4)c(F)c3)c(F)cc2[nH]1)[C@@H](C)OC |  |  |  |  | concentration at 0.5 h [6]: 94 ng/g; concentration at 0.5 h [7]: 414 ng/mL; concentration at 8 h [8]: 30.1 ng/mL; Kp at 3 h [9]: 1.1; concentration at 8 h [10]: 18.9 ng/g; concentration at 0.5 h [11]: 103 ng/mL; Kp at 0.5 h [12]: 0.43; concentration at 3 h [13]: 102 ng/g; Kp at 24 h [14]: 0.11; concentration at 3 h [15]: 193 ng/g; Kp at 3 h [16]: 0.39; concentration at 3 h [17]: 96.4 ng/mL; concentration at 24 h [18]: 69.6 ng/g; concentration at 0.5 h [19]: 155 ng/g; concentration at 3 h [20]: 1540 ng/mL; concentration at 24 h [21]: 718 ng/mL; Kp at 0.5 h [22]: 1.5; Kp at 8 h [23]: 0.63
11 | COC(=O)N[C@H](C(=O)N1CCC[C@H]1C(=O)Nc1ccc([C@H]2CC[C@H](c3ccc(NC(=O)[C@@H]4CCCN4C(=O)[C@@H](NC(=O)OC)C(C)C)cc3)N2c2ccc(N3CC[Si](C)(C)CC3)c(F)c2)cc1)C(C)C | 12.30 | 10.29 | 9.08 | 12.10 | 
12 | COC(=O)N[C@H](C(=O)N1CCC[C@H]1C(=O)Nc1ccc([C@@H]2CC[C@@H](c3ccc(NC(=O)[C@@H]4CCCN4C(=O)[C@@H](NC(=O)OC)[C@@H](C)OC)cc3)N2c2ccc([Si](C)(C)C)cc2)cc1)[C@@H](C)OC | 11.80 | 11.15 | 9.61 | 10.92 | 
13 | COC(=O)N[C@H](C(=O)N1CCC[C@H]1C(=O)Nc1ccc([C@@H]2CC[C@@H](c3ccc(NC(=O)[C@@H]4CCCN4C(=O)[C@@H](NC(=O)OC)C(C)C)cc3)N2c2ccc(C(C)(C)C)cc2)cc1)C(C)C [OMBITASVIR] |  |  |  |  | remaining at 1 h, 1 µM [24]: 82.5%; remaining at 1 h, 1 µM [25]: 63.5%; remaining at 1 h, 1 µM [26]: 73.5%
